Publication PMC5463557 (Journal of medicinal chemistry, 2017)
Entries after “also recorded” stand apart in the source; their conditions may differ.

Legend:
human wild-type CFTR [1] = target: T1, human wild-type CFTR (Homo sapiens, UniProt P13569); assay: Fluorescence plate reader assay of CFTR function; assay type: cell-based; conditions: for CFTR activation activity (in words): plate reader assay, structure-activity discussion
Method in brief: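 FRT cells stably coexpressing human wild-type CFTR and YFP-H148Q, grown near-confluent in 96-well plates. Washed with PBS, then 10 min in PBS with test compound plus 125 nM forskolin. YFP fluorescence read in single wells for 2 s baseline and 12 s after adding iodide solution (final 140 mM). Iodide influx rates give concentration–response curves; EC50 reported as mean ± SEM.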

[2] = tested on: loperamide-induced constipation in CD1 mice; assay: Loperamide-induced mouse model of acute constipation; assay type: in vivo; conditions: oral, 1 h before loperamide, 3-h stool
Method in brief: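 CD1 mice aged 8–10 weeks got test compound or vehicle orally 1 h before loperamide 0.3 mg/kg ip. Vehicle was saline with 5% DMSO and 10% Kolliphor HS 15. Mice kept in metabolic cages with free food and water; stool collected for 3 h. Total weight, pellet count and water content (wet vs dry weight) measured. Mean ± SEM; unpaired Student's t-test, P < 0.05.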

[3] = In vitro hepatic microsomal metabolic stability; assay type: in vitro ADME, human; conditions: 60 min, hepatic microsomes, NADPH, 5 μM
[4] = tested on: calcium-activated chloride channels in HT-29 cells; assay: Non-TMEM16A CaCC activity in HT-29 cells expressing YFP; assay type: cell-based; conditions: 10 μM
Method in brief: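 HT-29 cells expressing YFP used for non-TMEM16A calcium-activated chloride channel activity, with test compound at 10 μM. Iodide influx rate computed from YFP fluorescence.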

cytoplasmic calcium = assay: Cytoplasmic calcium by Fluo-4 fluorescence in FRT cells; assay type: cell-based, rat; conditions: 10 μM, 5 min pretreatment, 100 μM ATP
TMEM16A = target: T2, TMEM16A (Homo sapiens, UniProt Q5XXA6); assay: TMEM16A activity in FRT cells expressing YFP; assay type: cell-based; conditions: 10 μM
T2 sequence (Q5XXA6 1-986): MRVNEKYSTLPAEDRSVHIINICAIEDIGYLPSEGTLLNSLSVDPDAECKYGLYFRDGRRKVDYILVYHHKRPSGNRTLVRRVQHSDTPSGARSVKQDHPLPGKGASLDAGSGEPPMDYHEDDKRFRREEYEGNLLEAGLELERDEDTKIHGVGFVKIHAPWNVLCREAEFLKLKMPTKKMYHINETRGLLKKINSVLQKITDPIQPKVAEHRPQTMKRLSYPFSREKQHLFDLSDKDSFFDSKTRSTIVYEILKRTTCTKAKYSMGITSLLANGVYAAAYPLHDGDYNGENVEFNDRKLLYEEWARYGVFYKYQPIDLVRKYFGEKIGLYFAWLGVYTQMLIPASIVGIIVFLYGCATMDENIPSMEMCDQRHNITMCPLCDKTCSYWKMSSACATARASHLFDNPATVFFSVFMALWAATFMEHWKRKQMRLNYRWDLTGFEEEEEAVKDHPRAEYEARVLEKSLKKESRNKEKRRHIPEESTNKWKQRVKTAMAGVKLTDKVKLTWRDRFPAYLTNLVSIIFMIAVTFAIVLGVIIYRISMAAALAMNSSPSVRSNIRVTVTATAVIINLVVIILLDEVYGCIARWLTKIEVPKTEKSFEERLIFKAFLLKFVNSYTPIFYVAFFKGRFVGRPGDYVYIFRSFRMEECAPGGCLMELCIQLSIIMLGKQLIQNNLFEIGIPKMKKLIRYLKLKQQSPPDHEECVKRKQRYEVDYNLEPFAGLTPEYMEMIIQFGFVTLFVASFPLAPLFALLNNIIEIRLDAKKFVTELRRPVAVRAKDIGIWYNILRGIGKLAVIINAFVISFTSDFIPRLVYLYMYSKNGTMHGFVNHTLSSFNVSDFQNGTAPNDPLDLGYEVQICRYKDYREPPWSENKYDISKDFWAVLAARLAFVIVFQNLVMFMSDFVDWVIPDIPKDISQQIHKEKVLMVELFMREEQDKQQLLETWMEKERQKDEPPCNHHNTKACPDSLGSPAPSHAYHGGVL
Method in brief: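 FRT cells coexpressing YFP and TMEM16A, tested with 10 μM test compound. Run like the YFP iodide-influx plate reader assay; iodide influx rate computed from fluorescence.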

cellular cAMP level = assay: Cellular cAMP in FRT cells; assay type: cell-based, rat; conditions: 10 μM, 10 min, without or with 90 nM forskolin
human wild-type CFTR [5] = target: T1, human wild-type CFTR; assay: Short-circuit current measurement in CFTR-expressing FRT cells; assay type: cell-based; conditions: data not shown
mice = conditions: cited from earlier work

T1 sequence (P13569 whole entry): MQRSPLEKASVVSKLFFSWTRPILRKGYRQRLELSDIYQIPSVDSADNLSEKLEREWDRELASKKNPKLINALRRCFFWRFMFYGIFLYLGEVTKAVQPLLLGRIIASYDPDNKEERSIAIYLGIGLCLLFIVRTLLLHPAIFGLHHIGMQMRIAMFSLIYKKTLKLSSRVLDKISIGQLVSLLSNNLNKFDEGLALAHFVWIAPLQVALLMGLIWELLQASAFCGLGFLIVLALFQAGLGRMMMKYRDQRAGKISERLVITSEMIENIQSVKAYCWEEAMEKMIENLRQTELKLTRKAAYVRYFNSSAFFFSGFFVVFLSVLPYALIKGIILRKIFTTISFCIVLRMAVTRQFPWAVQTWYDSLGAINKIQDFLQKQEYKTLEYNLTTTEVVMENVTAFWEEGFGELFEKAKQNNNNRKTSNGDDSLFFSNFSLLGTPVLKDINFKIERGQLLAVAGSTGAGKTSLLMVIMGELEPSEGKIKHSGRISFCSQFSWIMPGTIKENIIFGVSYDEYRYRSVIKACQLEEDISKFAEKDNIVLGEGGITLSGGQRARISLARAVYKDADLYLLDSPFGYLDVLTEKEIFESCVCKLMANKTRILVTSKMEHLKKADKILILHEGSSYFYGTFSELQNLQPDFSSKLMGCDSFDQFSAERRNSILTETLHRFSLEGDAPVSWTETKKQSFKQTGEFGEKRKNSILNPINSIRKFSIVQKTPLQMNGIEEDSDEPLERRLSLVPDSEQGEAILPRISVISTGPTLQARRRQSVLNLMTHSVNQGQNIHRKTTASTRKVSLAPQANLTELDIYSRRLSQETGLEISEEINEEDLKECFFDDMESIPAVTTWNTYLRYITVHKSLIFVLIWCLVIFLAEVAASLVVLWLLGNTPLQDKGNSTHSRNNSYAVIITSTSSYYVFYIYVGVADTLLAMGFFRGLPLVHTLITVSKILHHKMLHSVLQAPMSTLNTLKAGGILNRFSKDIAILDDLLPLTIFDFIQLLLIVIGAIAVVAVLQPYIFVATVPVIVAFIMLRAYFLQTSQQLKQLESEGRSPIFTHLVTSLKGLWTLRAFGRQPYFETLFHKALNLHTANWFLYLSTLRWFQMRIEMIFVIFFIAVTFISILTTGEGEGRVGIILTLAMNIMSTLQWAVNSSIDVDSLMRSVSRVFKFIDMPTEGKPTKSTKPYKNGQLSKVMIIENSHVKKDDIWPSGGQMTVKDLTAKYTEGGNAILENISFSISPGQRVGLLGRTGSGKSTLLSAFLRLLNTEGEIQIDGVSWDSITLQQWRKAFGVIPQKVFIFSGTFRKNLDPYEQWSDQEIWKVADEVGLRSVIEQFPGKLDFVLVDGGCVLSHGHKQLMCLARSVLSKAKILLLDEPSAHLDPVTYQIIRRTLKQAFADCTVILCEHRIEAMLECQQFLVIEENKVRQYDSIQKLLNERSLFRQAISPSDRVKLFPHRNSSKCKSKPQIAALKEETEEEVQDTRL

| SMILES | CFTR activation activity (in words) (human wild-type CFTR [1]) | other results |
| --- | --- | --- |
| COC(=O)c1ccc([N+](=O)[O-])c(-c2nc3ccccc3n(Cc3ccccc3)c2=O)c1 [1a, Methyl 3-(4-Benzyl-3-oxo-3,4-dihydroquinoxalin-2-yl)-4-nitrobenzoate] | very low activity | – |
| O=C(O)c1ccc([N+](=O)[O-])c(-c2nc3ccccc3n(Cc3ccccc3)c2=O)c1 [1b, 3-(4-Benzyl-3-oxo-3,4-dihydroquinoxalin-2-yl)-4-nitrobenzoic Acid] | very low activity | – |
| O=c1c(-c2cccc([N+](=O)[O-])c2)nc2ccccc2n1Cc1ccccc1 [1c, 1-Benzyl-3-(3-nitrophenyl)quinoxalin-2(1H)-one] | – | Stool weight, pellet number and hydration [2]: fully normalized; Compound metabolized [3]: < 40%; Inhibition or activation of calcium-activated chloride channels [4]: neither inhibited nor activated; Increase in potency compared to 4 (human wild-type CFTR [1]; CFTR activation potency relative to 4): ~10 fold; Effect on cytoplasmic calcium and ATP-stimulated calcium elevation (cytoplasmic calcium): nor did it elevate cytoplasmic calcium or inhibit the ATP-stimulated elevation in cytoplasmic calcium; Inhibition or activation of TMEM16A (TMEM16A): neither inhibited nor activated; Effect on cellular cAMP level (cellular cAMP level): did not affect; Potency in nonpermeabilized versus permeabilized CFTR-expressing FRT cells (human wild-type CFTR [5]): similar |
| O=c1c(-c2ccccc2[N+](=O)[O-])nc2ccccc2n1Cc1ccccc1 [1d, 1-Benzyl-3-(2-nitrophenyl)quinoxalin-2(1H)-one] | reduced activity | – |
| O=c1c(-c2ccc([N+](=O)[O-])cc2)nc2ccccc2n1Cc1ccccc1 [1e, 1-Benzyl-3-(4-nitrophenyl)quinoxalin-2(1H)-one] | reduced activity | – |
| O=c1c(-c2ccc(C(F)(F)F)cc2)nc2ccccc2n1Cc1ccccc1 [1f, 1-Benzyl-3-(4-(trifluoromethyl)phenyl)quinoxalin-2(1H)-one] | low activity | – |
| O=c1c(-c2cccc(Br)c2)nc2ccccc2n1Cc1ccccc1 [1g, 1-Benzyl-3-(3-bromophenyl)quinoxalin-2(1H)-one] | low activity | – |
| O=c1c(-c2ccccc2)nc2ccccc2n1Cc1ccccc1 [1h, 1-Benzyl-3-phenylquinoxalin-2(1H)-one] | significantly lower activity | – |
| O=c1c(-c2ccc(F)c([N+](=O)[O-])c2)nc2ccccc2n1Cc1ccccc1 [1i, 1-Benzyl-3-(4-fluoro-3-nitrophenyl)quinoxalin-2(1H)-one] | reduced activity | – |
| COC(=O)c1ccc(N)c(-c2nc3ccccc3n(Cc3ccccc3)c2=O)c1 [1j, Methyl 4-Amino-3-(4-benzyl-3-oxo-3,4-dihydroquinoxalin-2-yl)-benzoate] | moderately potent | – |
| Nc1ccc(C(=O)O)cc1-c1nc2ccccc2n(Cc2ccccc2)c1=O [1k, 4-Amino-3-(4-benzyl-3-oxo-3,4-dihydroquinoxalin-2-yl)benzoic Acid] | inactive | – |
| N#Cc1cccc(-c2nc3ccccc3n(Cc3ccccc3)c2=O)c1 [1l, 3-(4-Benzyl-3-oxo-3,4-dihydroquinoxalin-2-yl)benzonitrile] | greatly reduced activity | – |
| O=c1c(-c2ccc3nonc3c2)nc2ccccc2n1Cc1ccccc1 [1m, 3-(Benzo[c][1,2,5]oxadiazol-5-yl)-1-benzylquinoxalin-2(1H)-one] | comparable potency to the nitro analog | – |
| O=c1c(-c2cccc([N+](=O)[O-])c2)nc2cc(Br)ccc2n1Cc1ccccc1 [2f, 1-Benzyl-6-bromo-3-(3-nitrophenyl)quinoxalin-2(1H)-one] | good activity; also recorded: underperforms by nearly an order of magnitude compared to unsubstituted 1c | – |
| Nc1ccc([N+](=O)[O-])cc1-c1nc2ccccc2n(Cc2ccccc2)c1=O [compound 4] | – | Off-target actions or toxicity (mice; chronic administration in mice): no apparent off-target actions or toxicity; Metabolism (mice): rapid metabolism; Oral bioavailability (mice; mice): minimal oral bioavailability |

Further lines, with some results ahead:

| CFTR activation activity (in words) (human wild-type CFTR [1]) | SMILES | other results |
| --- | --- | --- |
| good activity | O=c1c(-c2cccc([N+](=O)[O-])c2)nc2cc(Cl)ccc2n1Cc1ccccc1 [2b, 1-Benzyl-6-chloro-3-(3-nitrophenyl)quinoxalin-2(1H)-one] | – |
| reduced activity | O=c1c(-c2cccc([N+](=O)[O-])c2)nc2cc(Cl)c(Cl)cc2n1Cc1ccccc1 [2d, 1-Benzyl-6,7-dichloro-3-(3-nitrophenyl)quinoxalin-2(1H)-one] | – |
| reduced activity | O=c1c(-c2cccc([N+](=O)[O-])c2)nc2cc(F)c(F)cc2n1Cc1ccccc1 [2g, 1-Benzyl-6,7-difluoro-3-(3-nitrophenyl)quinoxalin-2(1H)-one] | – |
| reduced activity | Cc1cc2nc(-c3cccc([N+](=O)[O-])c3)c(=O)n(Cc3ccccc3)c2cc1C [2i, 1-Benzyl-6,7-dimethyl-3-(3-nitrophenyl)quinoxalin-2(1H)-one] | – |
| significantly reduced activity | O=c1c(-c2cccc([N+](=O)[O-])c2)nc2ccccc2n1Cc1cccc2ccccc12 [3f, 1-(Naphthalen-1-ylmethyl)-3-(3-nitrophenyl)quinoxalin-2(1H)-one] | – |
| significantly reduced activity | O=c1c(-c2cccc([N+](=O)[O-])c2)nc2ccccc2n1Cc1ccc2ccccc2c1 [3g, 1-(Naphthalen-2-ylmethyl)-3-(3-nitrophenyl)quinoxalin-2(1H)-one] | – |
| comparable activity | O=c1c(-c2cccc([N+](=O)[O-])c2)nc2ccccc2n1Cc1ccccn1 [3h, 3-(3-Nitrophenyl)-1-(pyridin-2-ylmethyl)quinoxalin-2(1H)-one] | – |
| comparable activity | O=c1c(-c2cccc([N+](=O)[O-])c2)nc2ccccc2n1Cc1ccco1 [3i, 1-(Furan-2-ylmethyl)-3-(3-nitrophenyl)quinoxalin-2(1H)-one] | – |
| comparable activity | O=c1c(-c2cccc([N+](=O)[O-])c2)nc2ccccc2n1Cc1cccs1 [3j, 3-(3-Nitrophenyl)-1-(thiophen-2-ylmethyl)quinoxalin-2(1H)-one] | – |
